# The source made the active and inactive calls. The rule behind the calls is not given here.
# Key:
# [1] = test system: Calf thymus DNA; test: Binding affinity to calf thymus DNA assessed as change in melting temperature at drug/ base pair ratio of 0.25 by spectrophotometry; assay type: nucleic-acid assay; conditions: Bos taurus
# Method in brief: (§1)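 CT-DNA absorbance followed at 260 nm from 20 to 100 °C, rising 1 °C per min, in BPE buffer, with or without compound at drug/base-pair ratio 0.25 or 0.5. Tm taken as midpoint of the hyperchromic transition from first-derivative plots. ΔTm is Tm with compound minus Tm of DNA alone.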
# [2] = test system: Calf thymus DNA; test: Binding affinity to calf thymus DNA assessed as change in melting temperature at drug/ base pair ratio of 0.5 by spectrophotometry; assay type: nucleic-acid assay; conditions: Bos taurus; method in brief: as §1
# [3] = test system: Calf thymus DNA; test: Binding affinity to calf thymus DNA at 50 uM circular dichroism spectroscopy; assay type: nucleic-acid assay; conditions: Bos taurus
# Method in brief: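 CD spectra recorded from 480 to 230 nm, 10 mm path, 20 °C, in BPE buffer. CT-DNA (50 µM) incubated with compound rising from 1 to 60 µM or to 80 µM. Compound without DNA served as the control for intrinsic CD.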
# [4] = molecular target: T1, DNA topoisomerase 1 (Homo sapiens) (UniProt P11387); test: Inhibition of human topoisomerase 1 assessed as topoisomerase poison activity by measuring generation of open circular DNA using supercoiled pUC19 DNA at 5 to 50 uM by agarose gel electrophoresis
# T1 sequence (whole entry): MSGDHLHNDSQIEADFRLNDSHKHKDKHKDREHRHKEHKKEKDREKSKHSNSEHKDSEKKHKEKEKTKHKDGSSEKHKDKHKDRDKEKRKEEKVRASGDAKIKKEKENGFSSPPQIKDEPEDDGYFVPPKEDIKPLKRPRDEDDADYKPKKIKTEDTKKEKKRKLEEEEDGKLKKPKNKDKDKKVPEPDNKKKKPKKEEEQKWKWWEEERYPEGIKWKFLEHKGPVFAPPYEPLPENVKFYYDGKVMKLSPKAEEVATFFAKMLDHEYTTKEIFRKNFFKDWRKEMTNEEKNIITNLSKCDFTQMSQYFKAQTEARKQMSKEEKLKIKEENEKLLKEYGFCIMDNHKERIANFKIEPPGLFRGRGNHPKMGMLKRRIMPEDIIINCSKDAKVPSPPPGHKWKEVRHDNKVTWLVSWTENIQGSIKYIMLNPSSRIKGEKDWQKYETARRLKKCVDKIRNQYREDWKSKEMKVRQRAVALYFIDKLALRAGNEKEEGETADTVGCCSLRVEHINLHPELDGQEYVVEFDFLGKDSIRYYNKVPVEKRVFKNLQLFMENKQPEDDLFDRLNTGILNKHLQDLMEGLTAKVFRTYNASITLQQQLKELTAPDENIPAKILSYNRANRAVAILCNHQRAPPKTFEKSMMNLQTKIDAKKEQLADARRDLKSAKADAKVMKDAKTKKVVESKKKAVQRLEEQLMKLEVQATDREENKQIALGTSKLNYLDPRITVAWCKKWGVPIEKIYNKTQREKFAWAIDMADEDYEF
# Method in brief: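 Supercoiled pUC19 plasmid was incubated with human topoisomerase I and graded compound concentrations. Reactions were stopped with SDS and proteinase K. DNA forms were resolved on 1% agarose in TBE (2 h, 120 V), post-stained with ethidium bromide and photographed under UV. Poisoning was read as appearance of nicked DNA, with camptothecin as the positive control.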
# [5] = Binding affinity to pBluescript 265 bp DNA fragment (unknown origin) at 1 to 25 uM incubated for 15 mins by DNase-1 foot printing assay
# Method in brief: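 265 bp EcoRI/PvuII fragment of pBluescript, 3'-end labelled with α[32P]-dATP, incubated with compound (up to 50 µM) for 15 min at 37 °C, then mildly digested with DNase I. Run on 8% denaturing polyacrylamide/8 M urea gels and imaged by phosphor screen. Base positions assigned against a DMS/piperidine G-track.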
# [6] = test system: Nucleic Acid; test: Induction of DNA intercalation in supercoiled pUC19 DNA in presence of human topoisomerase 1 assessed as effect on topoisomerase 1-mediated DNA relaxation at 5 to 50 uM by agarose gel electrophoresis; assay type: nucleic-acid assay; conditions: Escherichia coli
# Method in brief: (§2)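 Supercoiled pUC19 incubated with human topoisomerase I and graded compound concentrations. Stopped with SDS/proteinase K. DNA forms resolved on 1% agarose in TBE, 2 h at 120 V, stained post-run with ethidium bromide and viewed under UV. Camptothecin was the topo I poison control.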
# [7] = test system: MCF7; test: Antiproliferative activity against human MCF7 cells assessed as inhibition of cell proliferation after 72 hrs by MTT assay; assay type: functional, cell-based
# Method in brief: (§3)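 Cells grown as monolayers in DMEM with 10% FBS, 2 mM L-glutamine, penicillin/streptomycin, 37 °C, 5% CO2. Seeded at 5000/well on day 0. Compounds added after 24 h as five serial dilutions (0,01 to 100 µM), DMSO ≤0.1%, then 72 h. MTT read-out converted to percentage growth. IC50 by linear regression; quadruplicates in three experiments.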
# [8] = (§4) Antiproliferative activity against human SW620 cells assessed as inhibition of cell proliferation after 72 hrs by MTT assay; assay type: functional, cell-based, SW-620; method in brief: as §3
# [9] = test system: SW-620; test: as §4; assay type: functional, cell-based; method in brief: as §3
# [10] = test system: HepG2; test: Antiproliferative activity against human HepG2 cells assessed as inhibition of cell proliferation after 72 hrs by MTT assay; assay type: functional, cell-based; conditions: for IC50: HepG2, 72 h; method in brief: as §3
# [11] = test system: BJ; test: Antiproliferative activity against human BJ cells assessed as inhibition of cell proliferation after 72 hrs by MTT assay; assay type: cell-based; conditions: for inhibition (INH): human; method in brief: as §3
# [12] = test system: HeLa; test: Antiproliferative activity against human HeLa cells assessed as inhibition of cell proliferation after 72 hrs by MTT assay; assay type: functional, cell-based; method in brief: as §3
# [13] = test system: Nucleic Acid; test: Induction of DNA intercalation in supercoiled pUC19 DNA in presence of human topoisomerase 1 assessed as effect on topoisomerase 1-mediated DNA relaxation at 50 uM by agarose gel electrophoresis; assay type: nucleic-acid assay; conditions: Escherichia coli; method in brief: as §2
ΔTm [2],"IC50 ([7]; Homo sapiens, MCF7, 72 h)",IC50 [10],"IC50 ([12]; Homo sapiens, HeLa, 72 h)",SMILES,inhibition [4],inhibition [7],"IC50 ([8]; Homo sapiens, SW-620, 72 h)",inhibition [9],inhibition [10],"IC50 ([11]; Homo sapiens, BJ, 72 h)","inhibition (INH) ([11]; bj, 72 h)",inhibition [12],other results
19.6 °C,20 µM,83.2 µM,78 µM,Cl.c1ccc2c(c1)CN(c1ccc(C3=NCCN3)cc1)/C2=N/c1ccc(C2=NCCN2)cc1,inactive,Dose-dependent effect,> 100 µM,Dose-dependent effect,Dose-dependent effect,8.77 µM,Dose-dependent effect,Dose-dependent effect,ΔTm [1]: 16 °C; Activity [3]: Active; Activity [5]: inactive; Activity [6]: Active
–,8.99 µM,82.3 µM,92.5 µM,CN(C)c1ccc(/N=C2\c3ccccc3CN2c2ccc(N(C)C)cc2)cc1,–,Dose-dependent effect,> 100 µM,Dose-dependent effect,Dose-dependent effect,> 100 µM,Dose-dependent effect,Dose-dependent effect,–
0 °C,16 µM,30.4 µM,> 100 µM,CC(=O)Nc1ccc(/N=C2\c3ccccc3CN2c2ccc(NC(C)=O)nc2)cn1,inactive,Dose-dependent effect,> 100 µM,Dose-dependent effect,Dose-dependent effect,> 100 µM,Dose-dependent effect,Dose-dependent effect,Activity [6]: inactive
14.6 °C,42.1 µM,33.9 µM,68.8 µM,Cl.N=C(N)c1ccc(/N=C2\c3ccccc3CN2c2ccc(C(=N)N)nc2)cn1,inactive,Dose-dependent effect,> 100 µM,Dose-dependent effect,Dose-dependent effect,> 100 µM,Dose-dependent effect,Dose-dependent effect,ΔTm [1]: 8.8 °C; Activity [3]: Active; Activity [6]: Active
4.4 °C,> 100 µM,> 100 µM,> 100 µM,CC(C)NC(=N)c1ccc(/N=C2\c3ccccc3CN2c2ccc(C(=N)NC(C)C)cn2)nc1.Cl,inactive,Dose-dependent effect,> 100 µM,Dose-dependent effect,Dose-dependent effect,> 100 µM,Dose-dependent effect,Dose-dependent effect,Activity [3]: inactive
0 °C,–,–,–,Nc1ccc(/N=C2\c3ccccc3CN2c2ccc(N)cc2)cc1 [listing 1 of 2 here],inactive,Dose-dependent effect,–,Dose-dependent effect,Dose-dependent effect,–,–,Dose-dependent effect,Activity [6]: inactive
0 °C,0.7 µM,43.2 µM,97.1 µM,Cc1ccnc(/N=C2\c3ccccc3CN2c2cc(C)ccn2)c1,inactive,Dose-dependent effect,> 100 µM,Dose-dependent effect,Dose-dependent effect,80.1 µM,Dose-dependent effect,Dose-dependent effect,Activity [13]: Active
–,6.43 µM,51.5 µM,> 100 µM,CC(C)NC(=N)c1ccc(N2Cc3ccccc3C2=O)nc1.Cl,–,Dose-dependent effect,79.9 µM,Dose-dependent effect,Dose-dependent effect,18.1 µM,Dose-dependent effect,Dose-dependent effect,–
–,40.5 µM,5.51 µM,4.46 µM,N#Cc1ccc(/N=C2\c3ccccc3CN2c2ccc(C#N)nc2)cn1,–,Dose-dependent effect,83.8 µM,Dose-dependent effect,Dose-dependent effect,9 µM,Dose-dependent effect,Dose-dependent effect,–
–,–,> 100 µM,> 100 µM,Nc1ccc(/N=C2\c3ccccc3CN2c2ccc(N)cc2)cc1 [listing 2 of 2 here],–,–,> 100 µM,–,–,> 100 µM,Dose-dependent effect,–,IC50 ([7]; mcf7): 0.05 µM
–,35.6 µM,40.6 µM,60 µM,Cl.N=C(N)c1ccc(N2Cc3ccccc3C2=O)nc1,–,Dose-dependent effect,44.8 µM,Dose-dependent effect,Dose-dependent effect,15.8 µM,Dose-dependent effect,Dose-dependent effect,–
–,–,–,–,Cl.Nc1ccc(/N=C2\c3ccccc3CN2c2ccc(N)cc2)cc1,–,–,–,–,–,–,Dose-dependent effect,–,IC50 ([7]; mcf7): 0.73 µM; IC50 ([8]; sw-620): 51.1 µM; IC50 ([11]; bj): 80.5 µM; IC50 ([12]; hela): 62.4 µM
–,38.2 µM,71 µM,> 100 µM,CC(=O)Nc1ccc(/N=C2\c3ccccc3CN2c2ccc(NC(C)=O)cc2)cc1,–,Dose-dependent effect,> 100 µM,Dose-dependent effect,Dose-dependent effect,92.4 µM,Dose-dependent effect,Dose-dependent effect,–
–,80.7 µM,88.9 µM,> 100 µM,Nc1ccc(/N=C2\c3ccccc3CN2c2ccc(N)nc2)cn1,–,Dose-dependent effect,> 100 µM,Dose-dependent effect,Dose-dependent effect,> 100 µM,Dose-dependent effect,Dose-dependent effect,–
